Sampled rows, rich in hits. Any-hit rate of the full collection: about 1.1%.
G6PDH counter: L. mesenteroides G6PDH inhibitors, counter-screen for G6PDH-coupled screening assays, biochemical, Leuconostoc mesenteroides enzyme. glucose-6-phosphate dehydrogenase [Leuconostoc mesenteroides]. Purified L. mesenteroides G6PDH, diaphorase/resazurin coupled fluorescence, 45 min. inhibition, % at 5 µM. 200,000 tested, 0.12% active; in the data active = inhibition above about 50%
Diaphorase act: compounds boosting diaphorase resazurin reduction – biochemical, uHTS, resorufin fluorescence, counter-screen for diaphorase-coupled primary assays, primary screen. 190,000 tested, 0.005% active. Diaphorase/resazurin coupled assay, 16 min; active compounds read high; 1 = vehicle wells, 0 = NADH-free wells. AID 1229, 2008. activation factor at 20 µM;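 active = diaphorase activity raised at least twofold by the compound at 20 µM; inactive = activation factor below 2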
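Test system: Clostridium kluyveri diaphorase, purified enzyme. Buffer or medium: 50 mM HEPES pH 7.4 buffer plus MgCl2 and Tween 20. Also added: 0.114 mM NADH and 0.1 mM resazurin, final amounts. Dosing: compound 20 µM once, DMSO 1%. Schedule: 16 min enzyme reaction, ambient temperature. Detection: fluorescence of resorufin, 544 nm excitation, 590 nm emission.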
PMI act satM6P: human PMI activators, high substrate, primary screen, biochemical, fluorescence intensity, near-saturating mannose 6-phosphate; Mannose-6-phosphate isomerase (Homo sapiens), P34949; coupled PMI enzyme assay, resazurin fluorescence, 20 min; active compounds read high; 1 = untreated enzyme, 0 = substrate-free blank; activation factor at 20 µM; 190,000 tested, 0.34% active; AID 1216, 2008;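 active = activation factor of 2 or more at 20 µM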
Target sequence (P34949 whole entry, looked up): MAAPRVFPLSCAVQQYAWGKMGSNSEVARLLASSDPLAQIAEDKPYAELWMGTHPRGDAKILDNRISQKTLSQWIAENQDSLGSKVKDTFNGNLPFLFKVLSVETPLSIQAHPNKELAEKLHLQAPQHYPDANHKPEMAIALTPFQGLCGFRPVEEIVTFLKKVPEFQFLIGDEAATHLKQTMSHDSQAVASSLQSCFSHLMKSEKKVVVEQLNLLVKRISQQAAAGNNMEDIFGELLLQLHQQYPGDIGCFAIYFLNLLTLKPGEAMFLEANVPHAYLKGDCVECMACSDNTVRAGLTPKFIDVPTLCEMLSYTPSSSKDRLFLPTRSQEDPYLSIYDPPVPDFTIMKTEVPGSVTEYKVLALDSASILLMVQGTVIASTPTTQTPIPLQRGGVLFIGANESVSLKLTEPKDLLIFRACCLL
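Test system: human phosphomannose isomerase with PGI, G6PDH, diaphorase coupling enzymes; amount: 15 ng/mL PMI; incubation: enzyme reaction with compound 20 min at room temperature; technique: resorufin fluorescence (Ex 544/Em 590 nm) from resazurin via diaphorase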
PMI activator: activators of human PMI, primary screen, biochemical, fluorescence intensity, near-Km mannose 6-phosphate; Mannose-6-phosphate isomerase (Homo sapiens), P34949; purified human PMI, coupled resazurin fluorescence, 20 min; active compounds read high; 1 = vehicle control, 0 substrate-free wells; activation factor at 20 µM; 190,000 tested, 0.005% active;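 active = activation factor of 2 or more at 20 µM, relative to plate controls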
DTT redox prof: compounds producing H2O2 with reducing agent – biochemical, NIH compound library profiling, artefact control for MLSCN library redox annotation, primary screen; 200,000 tested, 0.03% active; DTT-dependent redox cycling H2O2, phenol red/HRP absorbance; 100% = 100 µM peroxide control, 0% = buffer; activation, % at 10 µM; AID 878, 2007;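 active = activation of at least 50% relative to the plate's high and low controls in the primary single-dose screen; inactive = activation below 50%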;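 note: compound incubated with DTT at 0.8 mM final as the reducing agent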
Diaphorase inh: diaphorase inhibitors and chemical oxidizers, primary screen, counter-screen for diaphorase-coupled primary assays, biochemical, uHTS, resorufin fluorescence; diaphorase resazurin-to-resorufin fluorescence, NADH, 16 min; bacterial (C. kluyveri) enzyme, not human; inhibition, % at 20 µM; 190,000 tested, 0.69% active; AID 1217, 2008;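 active = primary screen inhibition at 20 µM above a set limit, cut at about 50% in these data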;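 note: plate controls were DMSO with full reaction for no effect and wells lacking NADH for full effect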
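Assay system: diaphorase enzyme from Clostridium kluyveri; Input: enzyme working solution with 0.14 U/mL diaphorase; Timing: 16 min at room temperature; Technique: resorufin fluorescence, excitation 544 nm, emission 590 nm; Benchmarks: positive control minus NADH, DMSO neutral control.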
Redox H2O2 DR: redox cycling H2O2 generation, confirmed. shares compounds with DTT redox prof. EC50, µM. DTT-dependent redox cycling H2O2, phenol red-HRP absorbance. AID 1234. 60 tested, 40% active;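 active = EC50 under a set limit for hydrogen peroxide production with the reducing agent DTT present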
* hit, by the source's call.

How did Oc1cc2c(cc1O)[C@H]1c3ccccc3CN[C@@H]1CC2 do in these assays?
G6PDH counter: 31; Diaphorase act: 0.4; PMI act satM6P: 0.8; PMI activator: 0.5; Diaphorase inh: 65*

How did CCn1nc(/C=C/c2ccccc2)nc2c(=O)n(C)c(=O)nc1-2 do in these assays?
G6PDH counter: 61*; Diaphorase act: 1.5; PMI act satM6P: 0.5; PMI activator: 0.6; DTT redox prof: 152*; Diaphorase inh: -50; Redox H2O2 DR: >50

What do the screens show for `COc1ccc(/C=C2/C(=O)NC(=O)N(C3CCCCC3)C2=O)cc1CSc1ccccn1`?
G6PDH counter: 2; Diaphorase act: 1.1; PMI act satM6P: 1.2; PMI activator: 1; DTT redox prof: 1; Diaphorase inh: -8

What do the screens show for `CC(=O)Nc1ccc2c(c1)CC1(C(=O)N(C)C(=O)N(C)C1=O)C1CCCN21` (stereo not given)?
G6PDH counter: 8; Diaphorase act: 0.7; PMI act satM6P: 0.9; PMI activator: 1.2; DTT redox prof: 2; Diaphorase inh: 33

How did O=C(CF)NC(Nc1cccc2cccnc12)C(Cl)(Cl)Cl (stereo not given) do in these assays?
G6PDH counter: -11; Diaphorase act: 0.7; PMI act satM6P: 0.8; PMI activator: 0.8; DTT redox prof: -5; Diaphorase inh: 25

What do the screens show for `Cc1cccnc1NC1=NCC(C)S1` (stereo not given)?
G6PDH counter: -13; Diaphorase act: 0.9; PMI act satM6P: 1; PMI activator: 1; DTT redox prof: 71*; Diaphorase inh: 7; Redox H2O2 DR: >50

How did CCOC(=O)c1ccc(N2C(=O)CC(N3CC=C(c4ccc(F)cc4)CC3)C2=O)cc1 (stereo not given) do in these assays?
G6PDH counter: -7; Diaphorase act: 1; PMI act satM6P: 2*; PMI activator: 1.6; DTT redox prof: 1; Diaphorase inh: 3

What do the screens show for `C=C1N2CCC(CC2)C1(O)c1ccc(C)c(C)c1` (stereo not given)?
G6PDH counter: -7; Diaphorase act: 0.9; PMI act satM6P: 1; PMI activator: 1.1; DTT redox prof: 0; Diaphorase inh: 11

What do the screens show for `COc1cccc(-n2c(/C=C/c3ccc(O)c(O)c3)nc3ccccc3c2=O)c1`?
G6PDH counter: 26; Diaphorase act: 0.3; PMI act satM6P: 0.9; PMI activator: 0.4; DTT redox prof: -1; Diaphorase inh: 69*

Results for O=c1c2ccccc2nc(/C=C/c2ccc(O)cc2)n1-c1cccc(O)c1 ?
G6PDH counter: 5; Diaphorase act: 0.9; PMI act satM6P: 0.8; PMI activator: 0.9; DTT redox prof: 0; Diaphorase inh: 14

Results for Cn1cc(C(=O)N2CCOCC2)c2ccccc21 ?
G6PDH counter: 14; Diaphorase act: 1.1; PMI act satM6P: 1; PMI activator: 1.1; DTT redox prof: -2; Diaphorase inh: -10

Results for Cc1ccc(C(=O)O)cc1N=Nc1c(O)[nH]c(=O)[nH]c1=O ?
G6PDH counter: -2; Diaphorase act: 0.9; PMI act satM6P: 1; PMI activator: 1.1; DTT redox prof: 0; Diaphorase inh: 14

What do the screens show for `C=C1N2CCC(CC2)C1(O)c1ccc(C)cc1` (stereo not given)?
G6PDH counter: 2; Diaphorase act: 0.9; PMI act satM6P: 2.1*; PMI activator: 1.6; DTT redox prof: 0; Diaphorase inh: 7

How did CN(Cc1ccccc1)C(=C(Cl)Cl)/C(=C1/NCCN1Cc1ccc(Cl)nc1)[N+](=O)[O-] do in these assays?
G6PDH counter: -8; Diaphorase act: 0.9; PMI act satM6P: 1; PMI activator: 0.9; DTT redox prof: 0; Diaphorase inh: 13

Results for CCCCn1c(NC(=O)c2ccco2)c(C(=O)OCC)c2nc3ccccc3nc21 ?
G6PDH counter: 47; Diaphorase act: 0.3; PMI act satM6P: 0.4; PMI activator: 0.4; DTT redox prof: 81*; Diaphorase inh: 66*; Redox H2O2 DR: >50

Results for CSc1nc(N2CCN(C)CC2)c2ccccc2n1 ?
G6PDH counter: 7; Diaphorase act: 0.4; PMI act satM6P: 0.9; PMI activator: 0.9; DTT redox prof: -1; Diaphorase inh: 57*

How did Cc1nn(Cc2ccc(Cl)cc2Cl)c(Cl)c1C(=O)NC1CCCc2ccccc21 (stereo not given) do in these assays?
G6PDH counter: 20; Diaphorase act: 1; PMI act satM6P: 0.9; PMI activator: 1; DTT redox prof: 2; Diaphorase inh: 3

Results for COc1ccc(/C=C2/C(=O)NC(=S)N(C3CC3)C2=O)cc1CN1C(=O)c2ccccc2C1=O ?
G6PDH counter: -10; Diaphorase act: 0.9; PMI act satM6P: 2*; PMI activator: 1.6; DTT redox prof: 0; Diaphorase inh: 14

What do the screens show for `O=C(O)CCn1cc(C=C2C(=O)NC(=S)NC2=O)c(-c2ccccc2)n1`?
G6PDH counter: 13; Diaphorase act: 0.8; PMI act satM6P: 1.1; PMI activator: 0.4; DTT redox prof: -1; Diaphorase inh: 23

How did O=C(O)CCn1cc(C=C2C(=O)NC(=S)NC2=O)c(-c2cc3ccccc3oc2=O)n1 do in these assays?
G6PDH counter: 7; Diaphorase act: 0.9; PMI act satM6P: 2.3*; PMI activator: 1.3; DTT redox prof: -1; Diaphorase inh: 9

Results for Cc1c(NC(NC(=O)CF)C(Cl)(Cl)Cl)c(=O)n(-c2ccccc2)n1C (stereo not given) ?
G6PDH counter: -2; Diaphorase act: 0.7; PMI act satM6P: 1.1; PMI activator: 1.1; DTT redox prof: 0; Diaphorase inh: 27

What do the screens show for `CSC(=Nc1ccccc1)c1c(O)n(C)c(=O)n(C)c1=O`?
G6PDH counter: 3; Diaphorase act: 0.9; PMI act satM6P: 2.2*; PMI activator: 1.7; DTT redox prof: 0; Diaphorase inh: 10

High-throughput results as filed in PubChem BioAssay.
